DNMT1 block: inhibitors of human DNMT1. P26358. DNMT1 molecular beacon, Hinp1I cleavage, fluorescence. inhibition (reported as % activation of signal), % at 10 µM. 360,000 tested, 0.83% active. AID 588458; in the data active = inhibition above about 50%
LMPTP inh: blocks human LMPTP phosphatase; P24666; recombinant LMPTP-A, OMFP fluorogenic substrate, fluorescence intensity; inhibition, % at 20 µM; 360,000 tested, 0.22% active;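 active = compounds that cut the enzyme signal by at least half of the control window in the single-dose screen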
Target sequence (P24666 whole entry, looked up): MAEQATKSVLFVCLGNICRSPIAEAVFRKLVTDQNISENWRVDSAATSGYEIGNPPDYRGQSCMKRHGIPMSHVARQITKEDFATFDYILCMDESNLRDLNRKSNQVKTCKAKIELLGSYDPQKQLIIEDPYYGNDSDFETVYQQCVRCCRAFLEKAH
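Test system: LMPTP-A, protein tyrosine phosphatase of low molecular weight; Input: 0.625 nM enzyme; Incubation: 50 min dark incubation at room temperature; Signal: endpoint fluorescence intensity from OMFP dephosphorylation; Read-out basis: % inhibition versus control wells.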
SUMO1 PPI mod: SUMO1-SIM interaction modulation; SUMO1 binding to a labelled peptide, TR-FRET, 1 h; inhibition, % at 20 µM; 360,000 tested, 0.33% active; AID 602429; in the data active = inhibition above about 37%
STEP block: STEP (human) phosphatase inhibition. P54829. recombinant STEP, OMFP fluorogenic substrate, fluorescence. inhibition, % at 20 µM. 360,000 tested, 0.25% active. AID 588621;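 active = inhibition at 20 µM, scaled per plate between control wells, above about 37%, limit read from the data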
Target sequence (P54829 whole entry, looked up): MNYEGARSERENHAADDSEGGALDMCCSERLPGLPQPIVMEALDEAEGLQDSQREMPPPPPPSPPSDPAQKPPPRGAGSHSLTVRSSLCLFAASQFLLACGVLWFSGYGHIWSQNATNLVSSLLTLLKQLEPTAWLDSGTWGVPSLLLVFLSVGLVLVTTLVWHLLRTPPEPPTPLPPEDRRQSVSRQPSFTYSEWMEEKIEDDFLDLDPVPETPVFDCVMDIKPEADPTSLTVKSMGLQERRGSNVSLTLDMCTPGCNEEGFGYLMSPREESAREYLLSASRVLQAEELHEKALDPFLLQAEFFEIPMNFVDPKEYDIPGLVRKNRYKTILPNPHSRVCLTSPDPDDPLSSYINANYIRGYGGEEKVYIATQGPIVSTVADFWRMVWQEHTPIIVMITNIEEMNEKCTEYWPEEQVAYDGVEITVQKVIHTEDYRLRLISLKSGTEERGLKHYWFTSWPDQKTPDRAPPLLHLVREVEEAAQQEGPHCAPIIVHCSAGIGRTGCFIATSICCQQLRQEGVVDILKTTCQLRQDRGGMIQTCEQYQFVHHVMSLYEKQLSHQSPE
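System: isolated STEP enzyme; schedule: 20 min enzyme reaction at room temperature, protected from light; medium: Bis-Tris buffer pH 6.0, 2.5 mM DTT, 0.005% Tween 20; signal: fluorescence, 480/540 nm; dosing: single compound dose of 20 µM, 1% DMSO final; also added: OMFP substrate, 25 µM final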
Scp-1 inhibitor: inhibitors of human Scp-1 phosphatase. AID 493091. Q9GZU7. Recombinant Scp1, phosphopeptide, malachite green phosphate absorbance. 340,000 tested, 0.88% active. inhibition, % at 20 µM;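 active = inhibition above about 50% at 20 µM, limit read from the data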
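Times: enzyme reaction 45 min at room temperature, colour 5 min, stabilisation 30 min. Material: SCP-1 catalytic fragment, aa 76-261. Medium: Acidic Tris acetate buffer with magnesium and detergent. Signal: colorimetric free-phosphate detection, absorbance 630 nm. Read-out basis: % inhibition of SCP-1 phosphate liberation. Reagent: Phosphorylated 17-residue peptide substrate.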
Scp1 confirm: confirmation of human Scp-1 phosphatase inhibitors; recombinant SCP-1 catalytic domain, phosphate release, malachite green absorbance; inhibition, % at 20 µM; 2,500 tested, 61% active; shares compounds with Scp-1 inhibitor
MG interference: interferes with malachite green readout, flagging false Scp-1 hits. shares compounds with Scp-1 inhibitor. AID 540313. Colorimetric interference counterscreen, malachite green absorbance 630 nm. 2,500 tested, under 10 active. apparent inhibition (interference), % at 20 µM;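 note: compounds added after enzyme reaction finished so only phosphate colour detection is probed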
Scp1 DSF: binds human Scp-1, shifting its melting temperature. shares compounds with Scp-1 inhibitor. Recombinant SCP1, Sypro Orange thermal shift Tm. thermal shift relative to vanadate control, % at 40 µM. 1,500 tested, 25% active. AID 540329;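 active = substances whose mean melting-temperature shift, as a percentage of the reference inhibitor's shift, reaches about 5.3%, limit read from the data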
Of the large screens only hits and unclear results are named; the others gave an inactive call (follow-up assays come after a bar, where shown). The list is not random: actives were taken first. Their share in the collection is about 1.7%.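 Rule for the calls, unless noted: active = inhibition of at least 30% at 20 µM; inactive = the rest.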

CCOC(=O)NN1C(=O)c2ccccc2NC1(C)C	Scp-1 inhibitor 72.4 | Scp1 confirm inactive | MG interference inactive
C[C@H](CO)N1C[C@H](C)[C@@H](CN(C)C(=O)Nc2ccc(C(F)(F)F)cc2)Oc2ccc(NC(=O)Nc3ccc(C(F)(F)F)cc3)cc2C1=O	none
COc1ccc(NC(=O)CCNC(=O)C2CCN(S(=O)(=O)c3ccccc3)CC2)cc1OC	none (no result: Scp-1 inhibitor)
CCCc1n(CC(O)COC2CCCCC2)c2ccccc2[n+]1C (configuration not stated)	Scp-1 inhibitor 100 | Scp1 confirm 77 | MG interference inactive | Scp1 DSF inactive
CCN(CC)C(=O)C1=C(C)N(CCCN2CCCC2=O)C(=O)C(CC(=O)NCc2cccc3ccccc23)C1 (configuration not stated)	none (no result: Scp-1 inhibitor)
Cn1c(NC(=O)c2ccc(C(C)(C)C)cc2)cc(=O)n(C)c1=O	none | Scp1 confirm inactive | MG interference inactive
O=C(NCC1CCCO1)c1cccc(F)c1 (configuration not stated)	none
O/N=C1/CCc2cccc3cccc1c23	none
C[N+]1(CCCCCCC(=O)/C=N/O)CCCCCC1	Scp-1 inhibitor 95.8 | Scp1 confirm inactive | MG interference inactive
Cc1cc(C)c(S(C)(=O)=O)c(N(C)NC(=O)c2c(F)cccc2F)n1	Scp-1 inhibitor 68.4 | Scp1 confirm inactive | MG interference inactive
Cc1ccc(-n2c(=O)c3c(c4cc(C)ccc4n3C)n(CC(=O)NCC3CCCO3)c2=O)cc1 (configuration not stated)	none (no result: Scp-1 inhibitor)
Cc1ccc(S(=O)(=O)N(C)C)cc1NC(=O)c1cc(-c2ccco2)nc2ccccc12	none
CC1CCN(C(=O)c2cc(-c3ccco3)on2)CC1	none
C[C@H](CO)N1C[C@H](C)[C@@H](CN(C)C(=O)Nc2ccc3c(c2)OCO3)Oc2c(NC(=O)c3ccncc3)cccc2C1=O	Scp-1 inhibitor 55.8 | Scp1 confirm inactive | MG interference inactive
Cc1csc(NC(=O)c2cccs2)n1	none
N#Cc1c(SCC(=O)Nc2cccc(F)c2)sc2c(O)cc(=O)[nH]c12	Scp-1 inhibitor 57.5 | Scp1 confirm 59.6 | MG interference inactive | Scp1 DSF 7.7
CCOc1ccc(/C=C2\SC(=S)N(CCC(=O)Nc3cccc(C(=O)O)c3)C2=O)cc1	LMPTP inh 73.6, STEP block 54.4, Scp-1 inhibitor 85.5 | Scp1 confirm 60.7 | MG interference inactive | Scp1 DSF 37.3
Cc1cccc(C)c1NC(=O)CN1C(=O)S/C(=C\c2cccn2C)C1=O	none
O=C(/C=C/NNC(=O)c1ccccc1O)c1ccccc1	none
CS(=O)(=O)NCCSCc1ccco1	Scp-1 inhibitor 97.8 | Scp1 confirm 63.5 | MG interference inactive | Scp1 DSF inactive
Cc1ccc(NC(=O)CN2C(=O)S/C(=C\c3cc(Cl)c(OCC(=O)O)c(Cl)c3)C2=O)cc1	LMPTP inh 84.8, STEP block 98.1, Scp-1 inhibitor 89.5 | Scp1 confirm 57.4 | MG interference inactive | Scp1 DSF inactive
O=C(NCC1CCCO1)c1ccc([N+](=O)[O-])o1 (configuration not stated)	Scp-1 inhibitor 63.4 | Scp1 confirm inactive | MG interference inactive
Cc1ccc(/C=N/NC(=O)CCCOc2ccc(Cl)cc2Cl)cc1[N+](=O)[O-]	Scp-1 inhibitor 58.5 | Scp1 confirm 37.8 | MG interference inactive | Scp1 DSF inactive
Cc1cc(C(=O)N/N=C/c2ccc(-c3cccc([N+](=O)[O-])c3)o2)n[nH]1	none
CCOC(=O)C1CCCN(C(=O)c2ccc(-c3ccc([N+](=O)[O-])cc3)o2)C1 (configuration not stated)	none
O=[N+]([O-])c1cccc(/C=N/n2c(-c3cccnc3)n[nH]c2=S)c1	none
O=C(NNC(=O)C1CCCCC1)c1ccco1	none
CCn1cc(C(=O)NCC(C)C)c(=O)c2cc(F)c(N3CCN(C(=O)c4ccco4)CC3)cc21	none
Cc1cc(Br)ccc1NC(=O)CNC(=O)CSc1nccn1C	none
CCCSc1nnc(NC(=O)CSc2sc3c(O)cc(=O)[nH]c3c2C#N)s1	Scp-1 inhibitor 70.1 | Scp1 confirm 65.4 | MG interference inactive | Scp1 DSF 11.8
Cc1nn(-c2ccccc2)c2nc(C(F)F)cc(C(F)F)c12	none
O=C(O)Cc1ccc(-n2cccc2)cc1	DNMT1 block 96, Scp-1 inhibitor 80 | Scp1 confirm 53 | MG interference inactive | Scp1 DSF inactive
C[N+]1(C)CC2([N+](=O)[O-])CC=C(Oc3ccccc3)C([N+](=O)[O-])(C2)C1 (configuration not stated)	Scp-1 inhibitor 97.4 | Scp1 confirm 87.1 | MG interference inactive | Scp1 DSF inactive
C[n+]1cccc(C(=O)NCC2CCCO2)c1 (configuration not stated)	Scp-1 inhibitor 59.9 | Scp1 confirm inactive | MG interference inactive
CCN(CC)C(=O)c1ccc(/C=C/c2c[nH]c3ccccc23)[n+](C)c1	none
O=C(NC1CCCC1)C1C(c2ccc(C(F)(F)F)cc2)=Nc2ccccc2N1C(=O)c1cccc(C(F)(F)F)c1 (configuration not stated)	none (no result: DNMT1 block, STEP block, Scp-1 inhibitor)
CC(C)CCC(C(=O)NC(C)c1ccccc1)C(=O)NC(C)c1ccccc1 (configuration not stated)	LMPTP inh 52, Scp-1 inhibitor 92 | Scp1 confirm 57 | MG interference inactive | Scp1 DSF inactive
O=C(NCCc1ccccc1)c1ccc(-c2ccccc2C(F)(F)F)o1	Scp-1 inhibitor 96.8 (no result: DNMT1 block, LMPTP inh, SUMO1 PPI mod, STEP block) | Scp1 confirm inactive | MG interference inactive
CC(=O)N=c1c(C#N)cc2c(=O)n3cccc(C)c3nc2n1Cc1ccco1	Scp-1 inhibitor 69.6 | Scp1 confirm inactive | MG interference inactive
C=CCC1NS(=O)(=O)OCC1NC(=O)OCC(Cl)(Cl)Cl (configuration not stated)	none
COc1cc(/C=C(\C#N)C(=O)Nc2cccc(C(=O)O)c2)ccc1OCc1ccc(F)cc1	Scp-1 inhibitor 55.7 | Scp1 confirm inactive | MG interference inactive

High-throughput results: PubChem BioAssay, Sanford-Burnham Center for Chemical Genomics
